Measurements: ChEMBL document CHEMBL4823259, “Bufadienolides from the Eggs of the Toad Bufo bufo gargarizans and Their Antimelanoma Activities” (J Nat Prod, 2021)
Active and inactive are the calls of the source. The calls are words filed in the database; no cut-off is given here.

Legend:
Danio rerio [1] = species on record: Danio rerio; assay: Antiangiogenic activity in transgenic Tg(fli1:GFP) zebra fish embryo assessed as reduction in intersegmental blood vessels at 20 uM measured at 48 hrs postfertilization by fluorescence microscopy; assay type: functional, organism-based
Summary of the method: (§1)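 Tg:Fli1-GFP embryos selected at 12 hpf, 30 per well, 28.5 °C in E3 medium, exposed to compound (20 μM); chorions broken at 24 hpf; at 48 hpf ISVs and angiogenic sprouts counted by fluorescence microscopy. Sorafenib (1 μM) positive control; mean, SD; one-way ANOVA with Tukey post hoc test.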

[2] = Toxicity in zebra fish larvae assessed as death at 100 uM measured at 48 hpf by stereomicroscopic analysis; design: species or system Danio rerio; conditions: zebrafish, 48 h
Summary of the method: (§2)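 Zebrafish larvae at 48 hpf, kept at 28.5 °C in E3 medium, treated with compound; survival and pathological changes (e.g. pericardial edema) checked by stereomicroscope every 12 h.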

[3] = Toxicity in zebra fish larvae assessed as curved tail at 100 uM measured at 48 hpf by stereomicroscopic analysis; design: species or system Danio rerio; conditions: zebrafish, 48 h; summary of the method: as §2
SK-MEL [4] = assay: Cytotoxicity against human SK-MEL cells assessed as reduction in cell viability measured after 48 hrs by MTT assay; assay type: functional, cell-based
Summary of the method: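 MTT assay: SK-MEL-1 cells (DMEM, 10% FBS, 37 °C, 5% CO2) seeded 10⁴/well for 24 h, then exposed to a range of concentrations for 48 h; MTT added for 4 h at 37 °C, formazan dissolved in DMSO, absorbance 570 nm. IC50 as mean ± SD, three independent experiments.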

[5] = Toxicity in zebra fish larvae assessed as pericardial edema at 100 uM measured at 48 hpf by stereomicroscopic analysis; design: species or system Danio rerio; conditions: zebrafish, 48 h; summary of the method: as §2
SK-MEL [6] = assay: Induction of apoptosis in human SK-MEL cells assessed as increase in cleaved PARP level at 0.1 to 0.5 uM incubated for 48 hrs by Western blot analysis; assay type: functional, cell-based; conditions: dose 0.1-0.5 µM
Summary of the method: (§3)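 SK-MEL-1 cells seeded 3 × 10⁵/well for 24 h, treated 48 h; lysed in RIPA buffer with protease and phosphatase inhibitors 15 min at 4 °C; 20 μg protein by SDS-PAGE, PVDF transfer, PARP immunoblot with ECL detection; β-actin loading control. Sorafenib (10 μM) positive control.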

Danio rerio [7] = species on record: Danio rerio; assay: Antiangiogenic activity in transgenic Tg(fli1:GFP) zebra fish embryo assessed as reduction in angiogenic sprouts at 20 uM measured at 48 hrs postfertilization by fluorescence microscopy; assay type: functional, organism-based; summary of the method: as §1
SK-MEL [8] = assay: Anti-melanoma activity against human SK-MEL cells xenografted in yolk of zebra fish at 10 uM measured after 48 hrs by CM-Dil staining based fluorescence microscopic analysis; assay type: functional, cell-based
Summary of the method: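 SK-MEL-1 cells prelabelled with CM-DiI (2 μM) microinjected into superficial yolk near perivitelline space of 2 dpf zebrafish embryos; treated 48 h at 28.5 °C; CM-DiI fluorescence of tumour mass imaged by fluorescence microscopy in immobilized fish. Sorafenib (0.5 μM) positive control.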

[9] = Toxicity in zebra fish larvae at 100 uM measured at 48 hpf by stereomicroscopic analysis; design: species or system Danio rerio; conditions: zebrafish, 48 h; summary of the method: as §2
SK-MEL [10] = assay: Induction of apoptosis in human SK-MEL cells assessed as increase in cleaved PARP level at 0.5 to 1 uM incubated for 48 hrs by Western blot analysis; assay type: functional, cell-based; conditions: dose 0.5-1 µM; summary of the method: as §3
[11] = biological target: Vascular endothelial growth factor receptor 2 (Danio rerio) (UniProt Q5GIT4); assay: Inhibition of VEGFR2 mediated angiogenesis in transgenic Tg(flk1:GFP) zebra fish embryo at 20 uM measured at 48 hrs postfertilization by fluorescence microscopy
Sequence of Vascular endothelial growth factor receptor 2 (Danio rerio) (Q5GIT4 whole entry): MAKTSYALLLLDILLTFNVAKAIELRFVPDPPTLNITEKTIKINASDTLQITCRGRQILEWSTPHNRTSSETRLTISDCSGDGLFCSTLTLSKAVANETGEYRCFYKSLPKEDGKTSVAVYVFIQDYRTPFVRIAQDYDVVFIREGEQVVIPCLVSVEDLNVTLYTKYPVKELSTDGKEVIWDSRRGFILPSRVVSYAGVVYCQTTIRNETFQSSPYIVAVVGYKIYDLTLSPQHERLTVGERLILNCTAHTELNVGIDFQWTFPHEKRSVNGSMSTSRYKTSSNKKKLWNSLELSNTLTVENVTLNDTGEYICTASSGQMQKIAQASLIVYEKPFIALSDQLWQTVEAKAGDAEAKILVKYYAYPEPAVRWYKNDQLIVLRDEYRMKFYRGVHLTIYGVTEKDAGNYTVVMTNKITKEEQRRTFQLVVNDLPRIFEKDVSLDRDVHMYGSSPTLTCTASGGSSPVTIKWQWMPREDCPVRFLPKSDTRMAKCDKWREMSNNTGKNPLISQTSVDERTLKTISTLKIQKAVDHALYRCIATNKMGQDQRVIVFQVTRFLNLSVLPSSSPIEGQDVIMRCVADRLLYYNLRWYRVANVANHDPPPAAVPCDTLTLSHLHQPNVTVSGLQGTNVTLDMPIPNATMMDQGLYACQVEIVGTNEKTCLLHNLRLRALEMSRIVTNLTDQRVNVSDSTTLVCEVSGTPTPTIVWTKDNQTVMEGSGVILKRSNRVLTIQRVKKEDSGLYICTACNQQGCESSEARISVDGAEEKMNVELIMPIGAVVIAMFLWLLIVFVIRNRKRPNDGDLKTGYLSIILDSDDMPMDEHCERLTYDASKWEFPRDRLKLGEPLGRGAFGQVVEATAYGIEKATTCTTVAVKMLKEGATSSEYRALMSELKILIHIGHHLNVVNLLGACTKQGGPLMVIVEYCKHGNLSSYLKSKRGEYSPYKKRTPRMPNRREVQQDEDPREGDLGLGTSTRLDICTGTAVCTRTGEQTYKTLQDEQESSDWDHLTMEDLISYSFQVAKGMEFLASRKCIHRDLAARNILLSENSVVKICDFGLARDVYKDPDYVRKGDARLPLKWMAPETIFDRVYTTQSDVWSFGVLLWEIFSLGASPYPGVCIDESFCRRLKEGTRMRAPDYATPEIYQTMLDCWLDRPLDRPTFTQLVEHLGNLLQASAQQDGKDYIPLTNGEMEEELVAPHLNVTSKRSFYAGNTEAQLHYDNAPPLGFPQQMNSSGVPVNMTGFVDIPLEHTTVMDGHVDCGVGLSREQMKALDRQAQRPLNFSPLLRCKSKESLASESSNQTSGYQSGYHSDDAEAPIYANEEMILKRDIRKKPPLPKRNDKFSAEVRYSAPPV
Summary of the method: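 Tg:Flk1-GFP (VEGFR2 reporter) embryos treated from 12 hpf at 20 μM, 28.5 °C in E3 medium; chorions removed at 24 hpf; ISV and sprout numbers counted at 48 hpf under fluorescence microscope. Sorafenib (1 μM) positive control; one-way ANOVA, Tukey post hoc test.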

SK-MEL [12] = assay: Anti-melanoma activity against human SK-MEL cells xenografted in yolk of zebra fish at 0.5 uM measured after 48 hrs by CM-Dil staining based fluorescence microscopic analysis; assay type: functional, cell-based
Summary of the method: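 SK-MEL-1 cells were prestained with CM-DiI (2 μM) and microinjected into the superficial yolk near the perivitelline space of 2 dpf zebrafish. Embryos were kept in E3 medium, treated for 48 h at 28.5 °C, then immobilized. CM-DiI fluorescence was imaged by fluorescence microscopy alongside bright field, and the melanoma area was outlined.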

SK-MEL [13] = assay: Induction of apoptosis in human SK-MEL cells assessed as increase in cleaved PARP level at 10 uM incubated for 48 hrs by Western blot analysis; assay type: functional, cell-based
Summary of the method: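 SK-MEL-1 cells (DMEM, 10% FBS, 37 °C, 5% CO2) were seeded at 3 × 10⁵/well for 24 h, then treated for 48 h. They were lysed in RIPA buffer with PMSF, orthovanadate, DTT and phosphatase inhibitor for 15 min at 4 °C, and protein was quantified by BCA. 20 μg was run on SDS-PAGE and blotted to PVDF, with primary antibody overnight at 4 °C and secondary 1 h at room temperature. Detection was by ECL, with β-actin as loading control.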

SK-MEL [14] = assay: Induction of apoptosis in human SK-MEL cells assessed as increase in cleaved PARP level at 0.2 to 0.8 uM incubated for 48 hrs by Western blot analysis; assay type: functional, cell-based; conditions: dose 0.2-0.8 µM; summary of the method: as §3

Row | SMILES | Activity (Danio rerio [1]) | Activity [2] | Activity [3] | IC50 (SK-MEL [4]) [nM] | Activity [5] | Activity (Danio rerio [7]) | Activity [9] | other results
1 | C[C@]12CC[C@H](O)C[C@@]1(O)CC[C@@H]1[C@@H]2CC[C@]2(C)[C@@H](c3ccc(=O)oc3)CC[C@]12O [TELOCINOBUFAGIN] | inactive | Toxic | Toxic | 50 | Toxic | inactive |  | Activity (SK-MEL [6]): Active; Activity (SK-MEL [8]): Active
2 | C[C@]12CC[C@H]3[C@@H](CC[C@]4(O)C[C@@H](O)CC[C@]34O)[C@@]1(O)CC[C@@H]2c1ccc(=O)oc1 | Active |  |  | 910 |  | Active | Non-Toxic | Activity (SK-MEL [10]): inactive; Activity [11]: inactive
3 | C[C@]12CC[C@@H]3[C@H]4CC[C@H](O)C[C@@]4(O)CC[C@H]3[C@]13O[C@@H]3C[C@@H]2c1ccc(=O)oc1 | inactive | Toxic | Toxic | 3600 | Toxic | inactive |  | 
4 | C[C@]12CC[C@H](O)C[C@@]1(O)CC[C@@H]1[C@@H]2CC[C@]2(C)[C@@H](c3ccc(=O)oc3)[C@@H](O)C[C@]12O | inactive |  |  | 700 |  | inactive | Non-Toxic | 
5 | CNC(=O)c1cc(Oc2ccc(NC(=O)Nc3ccc(Cl)c(C(F)(F)F)c3)cc2)ccn1 [SORAFENIB] |  |  |  | 10000 |  |  |  | Activity (SK-MEL [12]): Active; Activity (SK-MEL [13]): inactive
6 | C[C@]12CC[C@@H]3C4=C(C[C@H]3[C@@]1(O)CC[C@@H]2c1ccc(=O)oc1)C(=O)C=CCC4 | inactive | Toxic | Toxic | 3300 | Toxic | inactive |  | 
7 | C[C@]12CC[C@H]3[C@@H](CC[C@]4(O)C[C@@H](O)CC[C@]34C(=O)O)[C@@]1(O)CC[C@@H]2c1ccc(=O)oc1 | inactive |  |  | 290 |  | inactive | Non-Toxic | 
8 | C[C@]12CC[C@@H]3[C@H]4CC[C@H](O)C[C@@]4(O)CC[C@H]3[C@@]1(O)CC[C@@H]2c1ccc(=O)oc1 |  |  |  | 280 |  |  |  | 
9 | C[C@]12CC[C@H]3[C@@H](CC[C@]4(O)C[C@@H](O)CC[C@]34C=O)[C@@]1(O)CC[C@@H]2c1ccc(=O)oc1 | Active |  |  | 96 | Toxic | Active |  | Activity (SK-MEL [14]): inactive; Activity [11]: inactive
